Assay results: ChEMBL document CHEMBL2440035, “Azetidines and spiro azetidines as novel P2 units in hepatitis C virus NS3 protease inhibitors” (Bioorg Med Chem Lett, 2013)
pEC50, pIC50: −log10 of the molar value.

Tests used:
Plasminogen = Plasminogen (Homo sapiens, UniProt P00747); experiment: Inhibition of human plasmin
Hepatitis C virus [1] = experiment: Ratio of EC50 for Hepatitis C virus genotype 1b NS3/4A protease V170A mutant to EC50 Hepatitis C virus genotype 1b wild type NS3/4A protease; set-up: species or system Hepatitis C virus subtype 1b
Outline: (§1)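 Genotype 1b NS3 protease enzyme panel: wild type plus resistance mutants A156T, R155K, D168V, V36M, A156S, V170A and D168A. […] Resistance is expressed as the fold increase of each mutant's value over the wild-type value.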

[2] = biological target: T1, Neutrophil elastase (Homo sapiens) (UniProt P08246); experiment: (§2) Inhibition of human neutrophil elastase
T1 sequence (whole entry): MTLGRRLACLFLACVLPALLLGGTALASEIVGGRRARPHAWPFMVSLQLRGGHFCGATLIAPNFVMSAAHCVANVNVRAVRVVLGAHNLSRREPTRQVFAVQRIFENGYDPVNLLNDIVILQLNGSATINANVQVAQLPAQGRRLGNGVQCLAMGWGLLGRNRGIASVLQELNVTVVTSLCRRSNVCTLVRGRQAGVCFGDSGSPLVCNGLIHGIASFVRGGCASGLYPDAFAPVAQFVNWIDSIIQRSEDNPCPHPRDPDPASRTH

Hepatitis C virus [3] = experiment: Ratio of EC90 for Hepatitis C virus genotype 1b NS3/4A protease D168A mutant to EC90 Hepatitis C virus genotype 1b wild type NS3/4A protease; set-up: species or system Hepatitis C virus subtype 1b; outline: as §1
Hepatitis C virus [4] = experiment: Ratio of EC50 for Hepatitis C virus genotype 1b NS3/4A protease V36M mutant to EC50 Hepatitis C virus genotype 1b wild type NS3/4A protease; set-up: species or system Hepatitis C virus subtype 1b; outline: as §1
Hepatitis C virus [5] = experiment: Inhibition of Hepatitis C virus genotype 1b NS3/4A protease A156S mutant; set-up: species or system Hepatitis C virus subtype 1b
Outline: (§3)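 Panel of genotype 1b NS3 protease enzymes (wild type and mutants). IC50 and IC90 are averages ± standard error from 2 independent assays. Fold change versus wild type given in parentheses.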

Hepatitis C virus [6] = experiment: Inhibition of Hepatitis C virus genotype 1b NS3/4A protease R155K mutant; set-up: species or system Hepatitis C virus subtype 1b; outline: as §3
Hepatitis C virus [7] = experiment: Ratio of EC50 for Hepatitis C virus genotype 1b NS3/4A protease A156S mutant to EC50 Hepatitis C virus genotype 1b wild type NS3/4A protease; set-up: species or system Hepatitis C virus subtype 1b; outline: as §1
Hepatitis C virus [8] = experiment: Inhibition of Hepatitis C virus genotype 1b wild type NS3/4A protease; set-up: species or system Hepatitis C virus subtype 1b; outline: as §3
Hepatitis C virus [9] = experiment: Inhibition of Hepatitis C virus genotype 1b NS3/4A protease A156T mutant; set-up: species or system Hepatitis C virus subtype 1b; outline: as §3
Hepatitis C virus [10] = experiment: Ratio of EC90 for Hepatitis C virus genotype 1b NS3/4A protease D168V mutant to EC90 Hepatitis C virus genotype 1b wild type NS3/4A protease; set-up: species or system Hepatitis C virus subtype 1b; outline: as §1
Hepatitis C virus [11] = experiment: Antiviral activity against Hepatitis C virus infected in human HuH7 cells assessed as viral RNA replication; assay type: functional, organism-based, Hepacivirus hominis; conditions: Huh-7
Outline: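 Subgenomic HCV replicon in Huh7 cells; inhibition of HCV RNA replication measured by extraction and amplification of HCV RNA. Each concentration run in triplicate and reported as mean; EC50 derived.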

Hepatitis C virus [12] = experiment: Ratio of EC90 for Hepatitis C virus genotype 1b NS3/4A protease R155K mutant to EC90 Hepatitis C virus genotype 1b wild type NS3/4A protease; set-up: species or system Hepatitis C virus subtype 1b; outline: as §1
Hepatitis C virus [13] = experiment: Ratio of EC50 for Hepatitis C virus genotype 1b NS3/4A protease R155K mutant to EC50 Hepatitis C virus genotype 1b wild type NS3/4A protease; set-up: species or system Hepatitis C virus subtype 1b; outline: as §1
Huh-7 = experiment: Cytotoxicity against human HuH7 cells; assay type: cell-based
Outline: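 Huh7 cytotoxicity measured together with the replicon antiviral assay, by extraction and amplification of ribosomal RNA. Each concentration run in triplicate and reported as mean.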

Hepatitis C virus [14] = experiment: Ratio of EC50 for Hepatitis C virus genotype 1b NS3/4A protease D168V mutant to EC50 Hepatitis C virus genotype 1b wild type NS3/4A protease; set-up: species or system Hepatitis C virus subtype 1b; outline: as §1
Hepatitis C virus [15] = experiment: Ratio of EC90 for Hepatitis C virus genotype 1b NS3/4A protease V170A mutant to EC90 Hepatitis C virus genotype 1b wild type NS3/4A protease; set-up: species or system Hepatitis C virus subtype 1b; outline: as §1
Cathepsin S = Cathepsin S (Homo sapiens, UniProt P25774); experiment: Inhibition of human cathepsin S
Hepatitis C virus [16] = experiment: Ratio of EC50 for Hepatitis C virus genotype 1b NS3/4A protease D168A mutant to EC50 Hepatitis C virus genotype 1b wild type NS3/4A protease; set-up: species or system Hepatitis C virus subtype 1b; outline: as §1
Hepatitis C virus [17] = experiment: Inhibition of Hepatitis C virus genotype 1b NS3/4A protease D168A mutant; set-up: species or system Hepatitis C virus subtype 1b; outline: as §3
Hepatitis C virus [18] = experiment: Inhibition of Hepatitis C virus genotype 1b NS3/4A protease V170A mutant; set-up: species or system Hepatitis C virus subtype 1b; outline: as §3
Hepatitis C virus [19] = experiment: Ratio of EC50 for Hepatitis C virus genotype 1b NS3/4A protease A156T mutant to EC50 Hepatitis C virus genotype 1b wild type NS3/4A protease; set-up: species or system Hepatitis C virus subtype 1b; outline: as §1
Hepatitis C virus [20] = experiment: Inhibition of Hepatitis C virus genotype 1b NS3/4A protease V36M mutant; set-up: species or system Hepatitis C virus subtype 1b; outline: as §3
Hepatitis C virus [21] = experiment: Ratio of EC90 for Hepatitis C virus genotype 1b NS3/4A protease V36M mutant to EC90 Hepatitis C virus genotype 1b wild type NS3/4A protease; set-up: species or system Hepatitis C virus subtype 1b; outline: as §1
Prothrombin = Prothrombin (Homo sapiens, UniProt P00734); experiment: Inhibition of human thrombin
Hepatitis C virus [22] = experiment: Ratio of EC90 for Hepatitis C virus genotype 1b NS3/4A protease A156S mutant to EC90 Hepatitis C virus genotype 1b wild type NS3/4A protease; set-up: species or system Hepatitis C virus subtype 1b; outline: as §1
Hepatitis C virus [23] = experiment: Ratio of EC90 for Hepatitis C virus genotype 1b NS3/4A protease A156T mutant to EC90 Hepatitis C virus genotype 1b wild type NS3/4A protease; set-up: species or system Hepatitis C virus subtype 1b; outline: as §1
Hepatitis C virus [24] = experiment: Inhibition of Hepatitis C virus genotype 1b NS3/4A protease D168V mutant; set-up: species or system Hepatitis C virus subtype 1b; outline: as §3
Neutrophil elastase = biological target: T2, Neutrophil elastase (Homo sapiens, UniProt P08246); experiment: as §2
T2 sequence (P08246 whole entry): T1 sequence (whole entry)

PBMC = experiment: Cytotoxicity against human PBMC; assay type: cell-based
Outline: (§4)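 Cytotoxicity was profiled in three cell types: primary human peripheral blood mononuclear (PBM) cells, CEM (a human T-cell-derived line) and Vero (African green monkey kidney epithelial cells).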

Vero = experiment: Cytotoxicity against african green monkey Vero cells; assay type: cell-based; conditions: chlorocebus sabaeus; outline: as §4
CCRF-CEM = experiment: Cytotoxicity against human CEM cells; assay type: cell-based; outline: as §4

Plasminogen, sequence (P00747 97-580 limits assumed): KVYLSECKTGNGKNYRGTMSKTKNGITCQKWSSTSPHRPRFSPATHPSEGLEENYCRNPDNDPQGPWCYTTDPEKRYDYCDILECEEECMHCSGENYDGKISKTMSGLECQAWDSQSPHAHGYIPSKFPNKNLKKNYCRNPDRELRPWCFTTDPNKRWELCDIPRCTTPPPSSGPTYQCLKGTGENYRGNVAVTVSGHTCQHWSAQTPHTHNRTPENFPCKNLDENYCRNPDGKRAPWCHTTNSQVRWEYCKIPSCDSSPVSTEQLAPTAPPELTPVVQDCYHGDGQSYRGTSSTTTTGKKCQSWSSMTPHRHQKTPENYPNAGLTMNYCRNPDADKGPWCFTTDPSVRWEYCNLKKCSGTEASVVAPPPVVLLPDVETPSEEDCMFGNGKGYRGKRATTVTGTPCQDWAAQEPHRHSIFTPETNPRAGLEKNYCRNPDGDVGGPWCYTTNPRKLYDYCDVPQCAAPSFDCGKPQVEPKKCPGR
Plasminogen, sequence (P00747 581-810 limits assumed): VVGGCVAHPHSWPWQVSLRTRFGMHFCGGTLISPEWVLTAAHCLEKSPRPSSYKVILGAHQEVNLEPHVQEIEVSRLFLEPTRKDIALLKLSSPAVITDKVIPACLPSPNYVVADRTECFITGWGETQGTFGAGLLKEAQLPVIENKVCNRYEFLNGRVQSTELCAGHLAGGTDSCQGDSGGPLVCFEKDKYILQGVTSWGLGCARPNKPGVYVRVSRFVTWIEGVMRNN

Structure (SMILES): CCC[C@H](NC(=O)[C@@H]1[C@H]2CCC[C@H]2CN1C(=O)[C@@H](NC(=O)[C@@H](NC(=O)c1cnccn1)C1CCCCC1)C(C)(C)C)C(=O)C(=O)NC1CC1
- pIC50 (Plasminogen): 5.06
- Ratio EC50 (Hepatitis C virus [1]): 3.3
- IC90 [2]: > 100 µM
- Ratio (Hepatitis C virus [3]): 0.9
- Ratio EC50 (Hepatitis C virus [4]): 8.5
- pEC50 (Hepatitis C virus [5]): 5.66
- EC90 (Hepatitis C virus [5]): 52 µM
- pEC50 (Hepatitis C virus [6]): 6.10
- EC90 (Hepatitis C virus [6]): 8.3 µM
- Ratio EC50 (Hepatitis C virus [7]): 37
- pEC50 (Hepatitis C virus [8]): 7.22
- EC90 (Hepatitis C virus [8]): 0.78 µM
- pEC50 (Hepatitis C virus [9]): 4.34
- EC90 (Hepatitis C virus [9]): > 100 µM
- Ratio (Hepatitis C virus [10]): 0.9
- pEC50 (Hepatitis C virus [11]): 6.40
- EC90 (Hepatitis C virus [11]): 0.9 µM
- Ratio (Hepatitis C virus [12]): 11
- Ratio EC50 (Hepatitis C virus [13]): 13
- CC50 (Huh-7): > 10 µM
- Ratio EC50 (Hepatitis C virus [14]): 1.3
- Ratio (Hepatitis C virus [15]): 1.9
- pIC50 (Cathepsin S): < 4.00
- IC90 (Cathepsin S): > 100 µM
- Ratio EC50 (Hepatitis C virus [16]): 1
- pEC50 (Hepatitis C virus [17]): 6.24
- EC90 (Hepatitis C virus [17]): 0.69 µM
- pEC50 (Hepatitis C virus [18]): 6.70
- EC90 (Hepatitis C virus [18]): 1.5 µM
- Ratio EC50 (Hepatitis C virus [19]): 780
- pEC50 (Hepatitis C virus [20]): 6.29
- EC90 (Hepatitis C virus [20]): 5.1 µM
- Ratio (Hepatitis C virus [21]): 6.5
- pIC50 (Prothrombin): > 6.00
- IC90 (Prothrombin): < 1 µM
- Ratio (Hepatitis C virus [22]): 66
- Ratio (Hepatitis C virus [23]): >130
- pEC50 (Hepatitis C virus [24]): 7.10
- EC90 (Hepatitis C virus [24]): 0.74 µM

Structure (SMILES): CC(C)(C)NC(=O)N[C@H](C(=O)N1C[C@H]2[C@@H]([C@H]1C(=O)NC(CC1CCC1)C(=O)C(N)=O)C2(C)C)C(C)(C)C (some centres not stated) [BOCEPREVIR]
- pIC50 (Plasminogen): < 4.00
- IC90 (Plasminogen): > 100 µM
- pIC50 (Neutrophil elastase): ≤ 4.00
- IC90 [2]: > 100 µM
- EC90 (Hepatitis C virus [5]): ≥ 100 µM
- EC90 (Hepatitis C virus [6]): 4.8 µM
- EC90 (Hepatitis C virus [8]): 1 µM
- EC90 (Hepatitis C virus [9]): > 100 µM
- CC50 (PBMC): > 100 µM
- pEC50 (Hepatitis C virus [11]): 8.00
- EC90 (Hepatitis C virus [11]): 0.03 µM
- CC50 (Huh-7): > 10 µM
- pIC50 (Cathepsin S): < 4.00
- IC90 (Cathepsin S): > 100 µM
- EC90 (Hepatitis C virus [17]): 4.7 µM
- EC90 (Hepatitis C virus [18]): 7.7 µM
- EC90 (Hepatitis C virus [20]): 5.6 µM
- pIC50 (Prothrombin): > 6.00
- IC90 (Prothrombin): < 1.4 µM
- EC90 (Hepatitis C virus [24]): 0.9 µM
- CC50 (Vero): > 100 µM
- CC50 (CCRF-CEM): > 100 µM

Structure (SMILES): CCCC(NC(=O)C1N(C(=O)[C@@H](NC(=O)[C@@H](NC(=O)c2cnccn2)C2CCCCC2)C(C)(C)C)CC12CCCCC2)C(=O)C(=O)NCCF (some centres not stated)
- CC50 (PBMC): 32 µM
- pEC50 (Hepatitis C virus [11]): 5.27
- EC90 (Hepatitis C virus [11]): 9.7 µM
- CC50 (Huh-7): > 10 µM
- CC50 (Vero): 21 µM
- CC50 (CCRF-CEM): 5.4 µM
